The values below come from ChEMBL document CHEMBL4145462, “Nitrogen-containing ecdysteroid derivatives vs. multi-drug resistance in cancer: Preparation and antitumor activity of oximes, oxime ethers and a lactam” (Eur J Med Chem, 2018).

Molecules are shown by their SMILES.

Chain of ABCB1 (P-glycoprotein) (P08183 whole entry): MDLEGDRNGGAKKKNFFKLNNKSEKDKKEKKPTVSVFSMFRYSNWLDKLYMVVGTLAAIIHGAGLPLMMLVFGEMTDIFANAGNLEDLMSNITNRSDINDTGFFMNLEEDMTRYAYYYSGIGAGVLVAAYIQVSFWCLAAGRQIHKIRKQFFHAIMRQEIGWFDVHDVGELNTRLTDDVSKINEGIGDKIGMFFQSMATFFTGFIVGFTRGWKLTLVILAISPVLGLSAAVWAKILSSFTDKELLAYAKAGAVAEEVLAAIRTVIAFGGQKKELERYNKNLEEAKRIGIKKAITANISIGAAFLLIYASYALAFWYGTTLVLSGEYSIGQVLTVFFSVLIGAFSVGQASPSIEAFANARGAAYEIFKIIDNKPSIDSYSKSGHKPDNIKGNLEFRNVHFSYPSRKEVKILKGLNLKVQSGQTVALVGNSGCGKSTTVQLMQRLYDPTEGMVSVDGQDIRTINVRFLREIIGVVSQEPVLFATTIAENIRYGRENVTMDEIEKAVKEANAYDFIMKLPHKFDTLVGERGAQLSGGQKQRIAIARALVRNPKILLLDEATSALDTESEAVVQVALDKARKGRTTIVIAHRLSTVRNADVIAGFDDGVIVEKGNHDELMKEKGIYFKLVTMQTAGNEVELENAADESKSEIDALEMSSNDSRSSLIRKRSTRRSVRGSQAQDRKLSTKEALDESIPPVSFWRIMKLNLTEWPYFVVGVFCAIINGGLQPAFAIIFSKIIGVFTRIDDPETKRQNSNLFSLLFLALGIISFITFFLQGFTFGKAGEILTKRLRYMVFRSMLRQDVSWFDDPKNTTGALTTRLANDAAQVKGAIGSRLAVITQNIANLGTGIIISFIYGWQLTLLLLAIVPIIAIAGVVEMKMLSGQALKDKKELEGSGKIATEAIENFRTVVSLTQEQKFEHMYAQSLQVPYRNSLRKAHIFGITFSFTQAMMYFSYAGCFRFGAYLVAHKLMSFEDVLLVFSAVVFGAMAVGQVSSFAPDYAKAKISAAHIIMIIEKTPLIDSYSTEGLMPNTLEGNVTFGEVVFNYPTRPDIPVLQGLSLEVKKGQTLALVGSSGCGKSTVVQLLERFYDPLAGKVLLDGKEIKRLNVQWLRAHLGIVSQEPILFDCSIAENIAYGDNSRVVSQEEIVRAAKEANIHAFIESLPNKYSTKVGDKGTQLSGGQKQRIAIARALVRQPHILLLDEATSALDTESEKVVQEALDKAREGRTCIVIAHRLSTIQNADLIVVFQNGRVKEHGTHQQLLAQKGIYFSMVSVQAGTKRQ

Tested on in one data set: not listed separately
As to the kind of experiment: Synergistic cytotoxicity against mouse L5178 cells expressing human ABCB1 assessed as combination index at ED50 using 7.5:1 test compound to doxorubicin ratio after 48 hrs by MTT-based checkerboard microplate method. It counts as functional.
Details: not given
The essentials: (§1)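 Checkerboard microplate combinations of compound with doxorubicin at constant molar ratios. 5 × 10^4 cells/well in McCoy's 5A, 48 h at 37°C, 5% CO2. MTT added to 0.5 mg/mL final for 4 h, SDS/HCl overnight, OD read at 540 and 630 nm. Combination indices derived per ratio for 50%, 75% and 90% growth inhibition by median-effect analysis.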
With `C=CCO/N=C1/C=C2C3=CC[C@H]([C@@]4(C)OC(C)(C)O[C@@H]4CCC(C)(C)O)[C@@]3(C)CC[C@@H]2[C@@]2(C)C[C@@H]3OC(C)(C)O[C@@H]3C[C@@H]12`, the CI is listed as 0.22.

Tested on in another data set: not listed separately
As to the kind of experiment: Synergistic cytotoxicity against mouse L5178 cells expressing human ABCB1 assessed as combination index at ED90 using 3.75:1 test compound to doxorubicin ratio after 48 hrs by MTT-based checkerboard microplate method. In kind it is functional.
Details: not given
Put shortly:
as §1
For the molecule `C=CCO/N=C1/C=C2C3=CC[C@H]([C@@]4(C)OC(C)(C)O[C@@H]4CCC(C)(C)O)[C@@]3(C)CC[C@@H]2[C@@]2(C)C[C@@H]3OC(C)(C)O[C@@H]3C[C@@H]12`, the CI is 0.11.

A further data set concerns the target ABCB1 (P-glycoprotein) (Homo sapiens, UniProt P08183). As to the kind of experiment: Inhibition of human ABCB1 expressed in mouse L5178 cells assessed as increase in rhodamine-123 accumulation at 20 uM after 10 mins by flow cytometric analysis relative to control. In kind it is cell-based. To be noted: mouse L5178 cells expressing human ABCB1, probe rhodamine-123. Put shortly:
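Cells at 2 × 10^6/mL were preincubated 10 min with compound. Rhodamine 123 then added to 5.2 µM final, 20 min at 37 °C. Cells washed twice in PBS, resuspended and read by flow cytometry. Percent inhibition was scaled between MDR-cell accumulation (0%) and parental L5178 accumulation (100%). Controls: 100 nM tariquidar (positive) and 2% DMSO (negative).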
A general note: In flow cytometry, cells or beads pass a laser one at a time.
As usually defined, the inhibition is the drop in the measured response relative to a control, in per cent. Consider `C=CCO/N=C1/C=C2C3=CC[C@H]([C@@]4(C)OC(C)(C)O[C@@H]4CCC(C)(C)O)[C@@]3(C)CC[C@@H]2[C@@]2(C)C[C@@H]3OC(C)(C)O[C@@H]3C[C@@H]12`, for which the inhibition at 10 min, 20 µM is 103%.

Tested on in another data set: not listed separately
As to the kind of experiment: Synergistic cytotoxicity against mouse L5178 cells assessed as combination index at ED75 using 300:1 test compound to doxorubicin ratio after 48 hrs by MTT-based checkerboard microplate method. It counts as functional.
Details: not given
The essentials: as §1
In the case of `C=CCO/N=C1/C=C2C3=CC[C@H]([C@@]4(C)OC(C)(C)O[C@@H]4CCC(C)(C)O)[C@@]3(C)CC[C@@H]2[C@@]2(C)C[C@@H]3OC(C)(C)O[C@@H]3C[C@@H]12`, the CI stood at 0.88.

Tested on in a further data set: not listed separately
The experiment in a line: Synergistic cytotoxicity against mouse L5178 cells assessed as combination index at ED90 using 150:1 test compound to doxorubicin ratio after 48 hrs by MTT-based checkerboard microplate method. It counts as functional.
Details: not given
The essentials: as §1
On to `C=CCO/N=C1/C=C2C3=CC[C@H]([C@@]4(C)OC(C)(C)O[C@@H]4CCC(C)(C)O)[C@@]3(C)CC[C@@H]2[C@@]2(C)C[C@@H]3OC(C)(C)O[C@@H]3C[C@@H]12`, for which the CI is reported as 0.8.

Tested on in a further data set: not listed separately
The experiment in a line: Synergistic cytotoxicity against mouse L5178 cells expressing human ABCB1 assessed as combination index at ED75 using 7.5:1 test compound to doxorubicin ratio after 48 hrs by MTT-based checkerboard microplate method.
Details: not given
It counts as functional. The essentials:
as §1
In the case of `C=CCO/N=C1/C=C2C3=CC[C@H]([C@@]4(C)OC(C)(C)O[C@@H]4CCC(C)(C)O)[C@@]3(C)CC[C@@H]2[C@@]2(C)C[C@@H]3OC(C)(C)O[C@@H]3C[C@@H]12`, the CI is recorded as 0.17.

Tested on in the next data set: not listed separately
As to the kind of experiment: Synergistic cytotoxicity against mouse L5178 cells assessed as combination index at ED50 using 600:1 test compound to doxorubicin ratio after 48 hrs by MTT-based checkerboard microplate method. In kind it is functional.
Details: not given
Put shortly: as §1
For `C=CCO/N=C1/C=C2C3=CC[C@H]([C@@]4(C)OC(C)(C)O[C@@H]4CCC(C)(C)O)[C@@]3(C)CC[C@@H]2[C@@]2(C)C[C@@H]3OC(C)(C)O[C@@H]3C[C@@H]12`, the CI turned out to be 0.88.

For another data set, the system named is MCF7. The experiment in a line: Antiproliferative activity against human MCF7 cells after 72 hrs by MTT assay. In kind it is functional, cell-based. To be noted: MCF7, 72 h. The essentials:
(§2)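 Cells grown in MEM with 10% FCS, 1% non-essential amino acids and 1% penicillin-streptomycin. Seeded at 5000 cells/well, exposed to 0.1–30.0 µM compound for 72 h. MTT (5 mg/ml solution) was then added for 4 h, formazan dissolved in DMSO, and absorbance read at 545 nm. Cisplatin served as positive control. IC50 came from sigmoidal dose–response fits (log inhibitor vs normalized response, variable slope).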
(Tetrazolium dyes change colour on reduction, which living cells bring about.)
The IC50 is the midpoint of a concentration-inhibition curve. Low values mean inhibition by little substance, high ones a need for much substance. Regarding `C=CCO/N=C1/C=C2C3=CC[C@H]([C@@]4(C)OC(C)(C)O[C@@H]4CCC(C)(C)O)[C@@]3(C)CC[C@@H]2[C@@]2(C)C[C@@H]3OC(C)(C)O[C@@H]3C[C@@H]12`, the IC50 is 24.2 µM.

In a further data set the test system is MDA-MB-231. The experiment in a line: Antiproliferative activity against human MDA-MB-231 cells after 72 hrs by MTT assay. It counts as functional, cell-based. To be noted: MDA-MB-231, 72 h. The essentials: as §2
`C=CCO/N=C1/C=C2C3=CC[C@H]([C@@]4(C)OC(C)(C)O[C@@H]4CCC(C)(C)O)[C@@]3(C)CC[C@@H]2[C@@]2(C)C[C@@H]3OC(C)(C)O[C@@H]3C[C@@H]12` showed an IC50 of 29.4 µM.

Tested on in a further data set: not listed separately
As to the kind of experiment: Synergistic cytotoxicity against mouse L5178 cells expressing human ABCB1 assessed as combination index at ED50 using 15:1 test compound to doxorubicin ratio after 48 hrs by MTT-based checkerboard microplate method. In kind it is functional.
Details: not given
Put shortly: as §1
With `C=CCO/N=C1/C=C2C3=CC[C@H]([C@@]4(C)OC(C)(C)O[C@@H]4CCC(C)(C)O)[C@@]3(C)CC[C@@H]2[C@@]2(C)C[C@@H]3OC(C)(C)O[C@@H]3C[C@@H]12`, the CI turned out to be 0.5.

Tested on in another data set: not listed separately
As to the kind of experiment: Synergistic cytotoxicity against mouse L5178 cells expressing human ABCB1 assessed as combination index at ED90 using 60:1 test compound to doxorubicin ratio after 48 hrs by MTT-based checkerboard microplate method. In kind it is functional.
Details: not given
The essentials: as §1
As for `C=CCO/N=C1/C=C2C3=CC[C@H]([C@@]4(C)OC(C)(C)O[C@@H]4CCC(C)(C)O)[C@@]3(C)CC[C@@H]2[C@@]2(C)C[C@@H]3OC(C)(C)O[C@@H]3C[C@@H]12`, the CI worked out at 0.39.

Tested on in the next data set: not listed separately
As to the kind of experiment: Synergistic cytotoxicity against mouse L5178 cells expressing human ABCB1 assessed as combination index at ED50 using 30:1 test compound to doxorubicin ratio after 48 hrs by MTT-based checkerboard microplate method.
Details: not given
In kind it is functional. Put shortly: as §1
In the case of `C=CCO/N=C1/C=C2C3=CC[C@H]([C@@]4(C)OC(C)(C)O[C@@H]4CCC(C)(C)O)[C@@]3(C)CC[C@@H]2[C@@]2(C)C[C@@H]3OC(C)(C)O[C@@H]3C[C@@H]12`, the CI came out at 0.32.

Tested on in a further data set: not listed separately
As to the kind of experiment: Synergistic cytotoxicity against mouse L5178 cells assessed as combination index at ED90 using 75:1 test compound to doxorubicin ratio after 48 hrs by MTT-based checkerboard microplate method. In kind it is functional.
Details: not given
Put shortly:
as §1
In the case of `C=CCO/N=C1/C=C2C3=CC[C@H]([C@@]4(C)OC(C)(C)O[C@@H]4CCC(C)(C)O)[C@@]3(C)CC[C@@H]2[C@@]2(C)C[C@@H]3OC(C)(C)O[C@@H]3C[C@@H]12`, the CI worked out at 0.44.

Tested on in another data set: not listed separately
As to the kind of experiment: Synergistic cytotoxicity against mouse L5178 cells assessed as combination index at ED75 using 600:1 test compound to doxorubicin ratio after 48 hrs by MTT-based checkerboard microplate method. It counts as functional.
Details: not given
Put shortly:
as §1
Turning to `C=CCO/N=C1/C=C2C3=CC[C@H]([C@@]4(C)OC(C)(C)O[C@@H]4CCC(C)(C)O)[C@@]3(C)CC[C@@H]2[C@@]2(C)C[C@@H]3OC(C)(C)O[C@@H]3C[C@@H]12`, the CI turned out to be 0.99.
